Measured values gathered from unrelated publications.
Lines come from different studies, so protocols differ.
Target: Rhodopsin kinase GRK1 (GRK1, Homo sapiens, UniProt Q15835)
Residues used in one study (Q15835 1-563): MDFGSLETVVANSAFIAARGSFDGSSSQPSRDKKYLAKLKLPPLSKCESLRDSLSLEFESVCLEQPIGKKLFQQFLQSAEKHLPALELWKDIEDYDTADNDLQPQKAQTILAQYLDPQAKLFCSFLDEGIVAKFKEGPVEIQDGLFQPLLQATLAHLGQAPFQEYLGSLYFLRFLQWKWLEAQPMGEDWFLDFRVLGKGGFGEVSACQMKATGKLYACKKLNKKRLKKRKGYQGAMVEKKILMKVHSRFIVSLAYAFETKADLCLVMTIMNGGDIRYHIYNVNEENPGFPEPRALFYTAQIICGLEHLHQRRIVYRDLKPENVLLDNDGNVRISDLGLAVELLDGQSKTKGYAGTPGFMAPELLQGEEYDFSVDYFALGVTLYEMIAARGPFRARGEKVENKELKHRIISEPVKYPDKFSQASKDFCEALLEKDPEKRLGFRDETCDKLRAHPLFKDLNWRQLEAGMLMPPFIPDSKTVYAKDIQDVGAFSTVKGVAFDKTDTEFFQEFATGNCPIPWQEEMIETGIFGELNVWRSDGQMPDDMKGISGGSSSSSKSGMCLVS

C1=C/COCc2cc(ccc2OCCN2CCCC2)Nc2nccc(n2)-c2cccc(c2)COC/1 — remaining binding (binding; 0.1 µM): 94%
CO[C@@H]1[C@H](N(C)C(=O)c2ccccc2)C[C@H]2O[C@]1(C)n1c3ccccc3c3c4c(c5c6ccccc6n2c5c31)C(=O)NC4 — inhibition (enzyme activity; inhibitor; 1 µM): 94%
COc1ccc2oc(-c3ccc4nc(N)oc4c3)c/c(=N\c3ccccc3NC(=O)CCN)c2c1 — remaining binding (binding; 1 µM): 98%
CCCCC(=O)Nc1ccc(-c2ccc3ncn(CCC)c(=O)c3c2)cn1 — remaining binding (binding; competition with immobilised ligand; 0.5 µM): 96%
COc1ccc2[nH]c3c4[nH]c5ccc(OC)cc5c4c4c(c3c2c1)C(=O)NC4=O — remaining binding (binding; 1 µM): 95%
C=CC(=O)N1CCC([C@@H]2CCNc3c(C(N)=O)c(-c4ccc(Oc5ccccc5)cc4)nn32)CC1 — inhibition (enzyme activity; inhibitor; 1 µM): 34%
C[C@H]1CC[C@H](n2c3cnccc3c3cnc(Nc4ccc5c(n4)CCN(C(=O)CO)C5)nc32)CC1 — remaining signal (cell-free assay; 1 µM): 100%
CC(C)S(=O)(=O)c1ccc2nccc(Nc3ccc4sc(C5CCCC5)nc4c3)c2c1 — activity vs control (enzyme activity; inhibitor; 1 µM): 112%
